Legend:
Dihydrofolate reductase = molecular target: T1, Dihydrofolate reductase (Homo sapiens, UniProt P00374); assay: Inhibition of human DHFR
T1 sequence (P00374 whole entry): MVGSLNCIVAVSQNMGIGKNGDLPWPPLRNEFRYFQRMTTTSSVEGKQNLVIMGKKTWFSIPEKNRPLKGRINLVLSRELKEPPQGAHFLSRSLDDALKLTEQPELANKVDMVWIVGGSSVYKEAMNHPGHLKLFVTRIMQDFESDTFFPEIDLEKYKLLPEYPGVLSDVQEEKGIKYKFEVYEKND
Method in brief: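 Steady-state spectrophotometric assay at 340 nm, run separately for DHFR and TS reactions. Compound preincubated 30 min with enzyme and substrates before starting the reaction. Identical enzyme and ligand concentrations for all targets. DMSO-matched blank; rates normalized to it. IC50 as mean ± standard deviation.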

Cryptosporidium hominis = assay: Inhibition of DHFR activity of Cryptosporidium hominis thymidylate synthase-dihydrofolate reductase beta face mutant by steady state kinetic assay relative wild type TS-DHFR
Method in brief: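 Bifunctional TS–DHFR enzymes (wild type and crossover-helix mutants) were over-expressed in E. coli BL21 and purified. DHFR activity was followed at 340 nm by steady-state spectroscopy. Enzyme and substrates were preincubated with mimetic for 30 min before starting the reaction. Rates were normalized to a matched DMSO blank. Enzyme and ligand concentrations were the same for each target, and IC50 was given as mean ± SD.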

[1] = Inhibition of DHFR activity of Cryptosporidium hominis thymidylate synthase-dihydrofolate reductase beta face mutant by steady state kinetic assay
Method in brief: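 Recombinant bifunctional TS–DHFR, Beta Face crossover-helix mutant, expressed in E. coli BL21. DHFR reaction was followed spectroscopically at 340 nm under steady-state conditions. Helix mimetic was added from a DMSO stock and preincubated with enzyme and substrates for 30 minutes before the reaction was started. Rates were normalized to a matched DMSO blank and fit as dose–response to give the IC50, reported as mean ± SD.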

For `CC(C)CN(C(=O)Nc1ccc(CCC(=O)O)cc1Cc1ccccc1)C(=O)c1ccc(OCC(=O)O)c(Cc2ccccc2)c1`, the IC50 (Dihydrofolate reductase) was > 1 mM, the Ratio IC50 (Cryptosporidium hominis) was 10 and the IC50 [1] was 18 µM.
